Bfl-1 A1 inh – inhibitors of the anti-apoptotic protein A1, read as caspase activation; caspase activation, % (no concentration beside the values); AID 2462; hit rate 0.066% among 330,000; MEF A1-2A-BIM cells, Caspase-Glo 3/7 luminescence, 3 h; percent of clofoctol response, vehicle zero;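 active means over half of replicate activation scores above 10%, or exactly half above 10 with the replicate mean above 10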
NALP3 yeast inh – inhibitors of NALP3 inflammasome in yeast; hit rate 0.39% among 330,000; inhibition, % at 10 µM; Yeast reconstituted NLRP3/ASC/caspase-1, beta-gal luminescence, 24 h; AID 2825;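 active means inhibition of 50% or more; inactive means inhibition below 50%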
T cell modulator – T cell immune modulation candidate; 2C CD8+ T cell-vesicle binding, flow cytometry; active compounds read low; response (vesicle binding), % at 7 µM; hit rate 0.068% among 330,000; AID 2052;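 active means response, share of CD8 T cells binding vesicles, and their 90th percentile fluorescence all below set limits, cut at about 80% in these data, passing the limit was not always enough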;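 further: values below 100% mean blocked vesicle binding to the CD8+ T cells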
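Assay system: 2C TCR transgenic mouse naive CD8+ T cells, MACS-purified | Read-out: CD8+ gate FL2 mean fluorescence as % of same-row positive control | Signal: High-throughput flow cytometry with anti-B7-1 and anti-CD8 staining | Timing: Binding step 1.5 h, 37 °C, antibody labelling 20 min, ice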
NALP1 inh – inhibitors of NALP1 inflammasome in yeast | inhibition, % at 10 µM | hit rate 0.61% among 280,000 | S. cerevisiae NALP1/ASC/caspase-1 growth, X-gal OD620, 72 h; in the data active means inhibition mostly above about 24%, no sharp cut-off; inactive means mostly below about 32%
NALP3 yeast conf – confirmation of NALP3 inhibitors in yeast; shares compounds with NALP3 yeast inh; yeast expressing human NALP3, luminescence; inhibition, % at 10 µM; hit rate 81% among 1,300; AID 435006; in the data active means inhibition above about 48%
Casp1-ASC yeast – caspase-1-ASC yeast counter-screen hit | hit rate 66% among 1,000 | shares compounds with NALP3 yeast inh | inhibition, % at 10 µM | yeast expressing Caspase-1-ASC, luminescence counter screen
NALP3 yeast rt – confirmation retest of NALP3 inhibitors in yeast. hit rate 53% among 1,000. shares compounds with NALP3 yeast inh. AID 488794. yeast expressing human NALP3, luminescence read-out. inhibition, % at 10 µM
Of the large screens only hits and unclear results are named; the others gave an inactive call (follow-up assays come after a bar, where shown). This is a sample that favours compounds with a hit; in the whole collection about 1% have one here. Unless noted, no stated cut-off is given here; in the data, active means inhibition above about 50%; inactive means the rest.

COc1ccc(-n2ncc3c2CC(C)(C)CC3NC(=O)c2ccnn2C)cc1 (stereo not given)	none
O=C(Nc1cccc(Br)c1)c1cc2ccccc2o1	NALP3 yeast inh 64.0 | NALP3 yeast conf 62.3 | Casp1-ASC yeast inactive | NALP3 yeast rt 60.0
CC(=O)n1cc([C@@H]2C=C(C(=O)NCc3ccccc3)O[C@H](OCCCCO)C2)c2ccccc21	NALP3 yeast inh 88.9 | NALP3 yeast conf inactive | Casp1-ASC yeast inactive | NALP3 yeast rt inactive
CC1(C)CC(=O)C2=C(C1)OC1=C(C(=O)CC(C)(C)C1)C2c1ccc(O)cc1O	NALP3 yeast inh 56.1 | NALP3 yeast conf 55.8 | Casp1-ASC yeast 57.2 | NALP3 yeast rt inactive
O=c1c2ccccc2nnn1Cc1ccc(Br)cc1	NALP3 yeast inh 50 | NALP3 yeast conf 66 | Casp1-ASC yeast 57 | NALP3 yeast rt 58
Cc1ccc(C)c(S(=O)(=O)N2CCCCC2CCNC(=O)C(=O)NCc2ccco2)c1 (stereo not given)	none (no result: NALP1 inh)
Cc1ccc(SCc2cn3cc(Cl)ccc3n2)cc1	none (no result: NALP1 inh)
Oc1c(Cl)cc(Cl)c2cccnc12	none (no result: Bfl-1 A1 inh, NALP3 yeast inh, T cell modulator)
C[C@H](CO)N1C[C@H](C)[C@@H](CN(C)S(=O)(=O)c2cn(C)cn2)Oc2ccc(NC(=O)C3CCCCC3)cc2C1=O	none (no result: Bfl-1 A1 inh, NALP1 inh)
c1ccc(-c2n[nH]c3ccccc23)cc1	NALP3 yeast inh 65.1, NALP1 inh 22.3 (no result: T cell modulator) | NALP3 yeast conf 85.0 | Casp1-ASC yeast 70.4 | NALP3 yeast rt 63.0
COc1ccc(S(=O)(=O)Cc2ccc(C(=O)NC3CCCCCC3)o2)cc1	none
S=C(NCC1CCCO1)c1ccc(Br)cc1 (stereo not given)	none
O=C(Nc1ccc(Nc2ccccc2)cc1)c1ccco1	NALP3 yeast inh 75 | NALP3 yeast conf 70 | Casp1-ASC yeast 79 | NALP3 yeast rt 75
CCc1cc(C(=O)Nc2ccccc2N2CCOCC2)sc1C	NALP3 yeast inh 51 (no result: NALP1 inh) | NALP3 yeast conf 53 | Casp1-ASC yeast inactive | NALP3 yeast rt inactive
COc1cc2ccccc2cc1C(=O)N1CCN(c2ccccn2)CC1	NALP3 yeast inh 52.3 | NALP3 yeast conf 86.9 | Casp1-ASC yeast 61.6 | NALP3 yeast rt 76.0
Oc1ccc(N=Cc2ccc(OCc3ccccc3)cc2)cc1	NALP3 yeast inh 50.9 | NALP3 yeast conf inactive
COc1ccc2c(=O)c3ccccc3oc2c1	NALP3 yeast inh 57 | NALP3 yeast conf 68 | Casp1-ASC yeast inactive | NALP3 yeast rt inactive
COc1cc(S(=O)(=O)Nc2ccccc2C(=O)N2CCCCC2)ccc1NC(C)=O	none (no result: NALP1 inh)
CCOC(=O)c1sc(=NC(=O)c2ccccc2)n(C)c1C	NALP3 yeast inh 63 | NALP3 yeast conf 75
CN(c1ccccc1)c1ccc(/C=C/[N+](=O)[O-])cc1	none (no result: NALP3 yeast inh)
C/C(=N\NC(=O)c1ccc(Cl)c(Cl)c1)c1ccccn1	NALP3 yeast inh 52.6 | NALP3 yeast conf 79.7

Screening results deposited in PubChem by several laboratories.
